Reference: PMC2841442 (Journal of Medicinal Chemistry, 2010)
pIC50: −log10 of the molar value.

Assays:
NRP1 (PAE/NRP1 cells) [1] = target: T1, NRP1 (PAE/NRP1 cells) (Homo sapiens, UniProt O14786); assay: Inhibition of 125I-VEGF-A165 binding to PAE/NRP1 cells; details: 100 μM compound; 0.1 nM 125I-VEGF-A165; mean ± SEM, three experiments
In short: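 Porcine aortic endothelial cells stably expressing NRP1 (Ham's F12, 10% FBS, hygromycin B) were grown to confluence. They received test compound (0.1−100 μM), then 0.1 nM 125I-VEGF-A165 (1200−1800 Ci/mmol). Nonspecific binding was taken with 100-fold excess unlabeled VEGF. IC50 was fitted from competition curves for compounds giving >70% inhibition at 100 μM. Three independent experiments in triplicate, mean ± SEM.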

HUVECs = assay: VEGF-induced HUVEC migration; format: cell-based, human; details: 100 μM; VEGF 25 ng/mL; 4 h
In short: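 HUVECs were pretreated 30 min with test compound or DMSO, then 1.5 × 10^5 cells in EBM/0.1% BSA were loaded into collagen I-coated transwell inserts (8 μm pores). Bottom wells held VEGF at 25 ng/mL, or medium control. Plates ran 4 h at 37 °C. Migrated underside cells were stained and counted in four fields at ×100. Three independent experiments in duplicate, mean ± SEM.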

A549 cells = assay: A549 cell viability; format: cell-based, human
In short: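 A549 cells kept in RPMI 1640 with L-glutamine, seeded at 4 × 10^3 cells/well in serum-free medium with graded 5-FU or paclitaxel, with or without test compound at 100 μM. After 44 h, XTT was added for a further 4 h (48 h total). Formazan was read at 490 nm against 595 nm reference. Three independent experiments in triplicate, mean ± SEM.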

NRP1 (PAE/NRP1 cells) [2] = target: T1, NRP1 (PAE/NRP1 cells); details: read-out: IC50, 125I-VEGF-A binding to PAE/NRP1 and tumor cells; cited from earlier work

T1 sequence (O14786 22-923): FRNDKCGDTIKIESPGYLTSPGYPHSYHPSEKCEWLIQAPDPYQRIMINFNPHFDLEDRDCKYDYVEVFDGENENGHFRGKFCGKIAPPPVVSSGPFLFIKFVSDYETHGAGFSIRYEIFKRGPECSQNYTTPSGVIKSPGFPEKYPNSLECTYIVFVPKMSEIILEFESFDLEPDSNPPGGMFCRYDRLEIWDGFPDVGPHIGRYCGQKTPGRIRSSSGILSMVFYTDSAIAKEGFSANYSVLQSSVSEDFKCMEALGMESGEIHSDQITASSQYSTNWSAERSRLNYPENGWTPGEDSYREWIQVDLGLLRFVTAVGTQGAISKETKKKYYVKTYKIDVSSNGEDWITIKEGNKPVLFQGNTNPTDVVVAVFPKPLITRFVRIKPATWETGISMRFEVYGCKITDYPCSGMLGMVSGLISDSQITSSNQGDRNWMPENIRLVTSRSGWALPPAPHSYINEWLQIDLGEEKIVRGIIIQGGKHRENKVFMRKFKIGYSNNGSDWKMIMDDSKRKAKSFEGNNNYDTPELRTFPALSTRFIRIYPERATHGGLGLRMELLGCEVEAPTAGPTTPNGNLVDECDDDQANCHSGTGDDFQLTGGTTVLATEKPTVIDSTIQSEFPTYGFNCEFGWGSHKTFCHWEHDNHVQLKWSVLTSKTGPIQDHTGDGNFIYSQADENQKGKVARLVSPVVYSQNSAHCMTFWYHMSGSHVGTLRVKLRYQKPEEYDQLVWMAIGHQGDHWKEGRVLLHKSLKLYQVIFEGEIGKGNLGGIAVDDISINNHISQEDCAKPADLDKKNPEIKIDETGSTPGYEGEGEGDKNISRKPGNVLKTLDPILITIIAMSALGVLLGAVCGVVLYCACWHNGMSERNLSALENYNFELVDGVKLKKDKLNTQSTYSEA

Compound	inhibition of 125I-VEGF binding to PAE/NRP1 cells at 100 μM (NRP1 (PAE/NRP1 cells) [1]) [%]	further results
H-KPAQ-OH [Compound 24]	19 ± 7.6	–
N=C(N)NCCC[C@H](NC(=O)c1sccc1NS(=O)(=O)c1cccc2nsnc12)C(=O)O [Compound 2, (S)-2-(3-(Benzo[c][1,2,5]thiadiazole-4-sulfonamido)thiophene-2-carboxamido)-5-guanidinopentanoic Acid]	–	VEGF-A induced migration of HUVECs (HUVECs): significantly reduced; A549 cell viability (A549 cells; 48 h incubation): significant reduction; enhancement of the cytotoxic effect of 5-fluorouracil (A549 cells; A549 cells, 100 μM 2): ~10 fold; enhancement of the cytotoxic effect of paclitaxel (A549 cells; A549 cells, 100 μM 2): approximately 4 fold
H-KPAK-OH [Compound 23]	22 ± 1.2	–
H-KPAr-OH [Compound 22]	22 ± 9.5	–
1: bicyclic peptide corresponding to the C-terminal 28 amino acids of VEGF-A165 [Compound 1]	–	pIC50 (NRP1 (PAE/NRP1 cells) [2]): 5.52 to 5.70
H-kPAR-OH [Compound 18]	51 ± 7.9	–
H-KPaR-OH [Compound 19]	36 ± 5.1	–
